This is an account of results in ChEMBL document CHEMBL1145200, “4-Benzyl and 4-benzoyl-3-dimethylaminopyridin-2(1H)-ones: in vitro evaluation of new C-3-amino-substituted and C-5,6-alkyl-substituted analogues against clinically important HIV mutant strains” (J Med Chem, 2005).

Assay [1] has as its system Human immunodeficiency virus 1. Kind of assay: In vitro inhibitory concentration against HIV L100I and K103N mutant strain. Type of assay: functional, organism-based. The procedure, abridged:
(§1)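 MT4 human T-lymphoblastoid cells, grown in RPMI 1640 with 10% fetal calf serum and antibiotics at 37 °C under 5% CO2. Mutant HIV-1 strains were added at 200 CCID50/well with 30 000 cells/well across a compound concentration range. After 5 days at 37 °C, viability was read by MTT colorimetry. EC50 is the concentration giving 50% infection relative to the drug-free control.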

For assay [2], the system named is Human immunodeficiency virus 1. The assay is described as follows: In vitro inhibitory concentration against HIV K101E and K103N mutant strain. Type of assay: functional, organism-based. The gist of the method: as §1
Assay [3] has as its system Human immunodeficiency virus 1. The assay is described as follows: In vitro inhibitory concentration against HIV K101E mutant strain. In kind it is functional, organism-based. The gist of the method:
as §1

Assay [4] has as its system Human immunodeficiency virus 1. Kind of assay: In vitro inhibitory concentration value against HIV K103N and Y181C mutant strain. In kind it is functional, organism-based. The gist of the method:
as §1

Assay [5] has as its system Human immunodeficiency virus 1. The assay is described as follows: In vitro inhibitory concentration against HIV G190A mutant strain. In kind it is functional, organism-based. The gist of the method: as §1
Assay [6] deals with Human immunodeficiency virus 1. Kind of assay: In vitro inhibitory concentration against HIV LAI cell line. In kind it is functional, organism-based. The following applies: Human immunodeficiency virus 1, LAI. The procedure, abridged:
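HIV-1 LAI was added at 200 CCID50/well to MT4 human T-lymphoblastoid cells (30 000 cells/well) across a concentration range of compound. Cells were grown in RPMI 1640 with 10% fetal calf serum and antibiotics. After 5 days at 37 °C in 5% CO2, cell viability was read by MTT colorimetry. EC50 was the concentration giving 50% infection versus the drug-free control.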

Assay [7] relates to Human immunodeficiency virus 1. The assay is described as follows: In vitro inhibitory concentration against HIV F227C mutant strain. In kind it is functional, organism-based. The procedure, abridged:
as §1

Assay [8] concerns Human immunodeficiency virus 1. The assay is described as follows: In vitro inhibitory concentration against HIV L100I mutant strain. In kind it is functional, organism-based. The procedure, abridged:
as §1

Assay [9] relates to Human immunodeficiency virus 1. The assay is described as follows: In vitro inhibitory concentration against HIV-1 Y181C mutant strain. Type of assay: functional, organism-based. The procedure, abridged:
as §1

Assay [10] has as its system Human immunodeficiency virus 1. Kind of assay: Selective index value (ratio of CC50 to IC50 value)against HIV LAI cell line. In kind it is functional. The procedure, abridged: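 Ratio of CC50 to IC50 against LAI. CC50 came from mock-infected MT4 cultures (30 000 cells/well) given the same compound concentration range, run in parallel with LAI-infected cultures (200 CCID50/well). Incubation was 5 days at 37 °C in 5% CO2, with MTT viability read-out.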

Assay [11] deals with Human immunodeficiency virus 1. Kind of assay: In vitro inhibitory concentration against HIV V106A mutant strain. In kind it is functional, organism-based. The gist of the method:
as §1

For assay [12], the system named is Human immunodeficiency virus 1. Kind of assay: In vitro inhibitory concentration against HIV K103N mutant strain. In kind it is functional, organism-based. The procedure, abridged: as §1
The test system of assay [13] is Human immunodeficiency virus 1. Kind of assay: In vitro inhibitory concentration against HIV E138K mutant strain. In kind it is functional, organism-based. The gist of the method:
as §1

The test system of assay [14] is Human immunodeficiency virus 1. Kind of assay: In vitro inhibitory concentration against HIV G190S mutant strain. In kind it is functional, organism-based. The procedure, abridged:
as §1

In assay [15] the test system is Human immunodeficiency virus 1. Kind of assay: In vitro inhibitory concentration against HIV V179E mutant strain. In kind it is functional, organism-based. The procedure, abridged: as §1
Assay [16] deals with Human immunodeficiency virus 1. The assay is described as follows: In vitro inhibitory concentration against HIV Y188L mutant strain. Type of assay: functional, organism-based. The gist of the method:
as §1

In assay [17] the test system is Human immunodeficiency virus 1. Kind of assay: In vitro inhibitory concentration against HIV F227L and V106A mutant strain. In kind it is functional, organism-based. The procedure, abridged: as §1

As to `CCc1c(C)[nH]c(=O)c(N(C)CCOC)c1Cc1cccc(C)c1`, the IC50 (in general, the point on the concentration scale where inhibition reaches its midpoint) in assay [1] worked out at 794 nM; in assay [2] it was 100 nM; in assay [3], 16 nM; in assay [4], 10000 nM; in [5], 100 nM; in assay [6] it was 1 nM. The IC50 in assay [7] is 790 nM; in assay [8] it was 6 nM; in [9], 794 nM; in [11] it was 63 nM; in [12] it was 79 nM; in assay [13], 8 nM. Moreover, the concentration for half-maximal inhibition (IC50) in assay [14] amounted to 39 nM; in assay [15] it was 4 nM; in [16], 398 nM; in assay [17], 3980 nM. Moreover, the SI in assay [10] was determined as 10000.
On to `CCc1c(C)[nH]c(=O)c(N(C)CC)c1Cc1cc(C)cc(C)c1`, for which the concentration for half-maximal inhibition (IC50) in [1] was 598 nM; in assay [2] it was 139 nM; in [3] it was 79 nM; in assay [4] it was 3120 nM; in [5], 63 nM; in assay [6], 8 nM. Also, the 50% inhibitory concentration (IC50) came to 1120 nM in assay [7]; 63 nM in assay [8]; 316 nM in [9]; 316 nM in assay [11]; 79 nM in assay [12]; 63 nM in [13]. Besides, the concentration for half-maximal inhibition (IC50) in assay [14] worked out at 316 nM; in assay [15], 32 nM; in assay [16] it was 1260 nM. In addition, in assay [10], the SI turned out to be 3980.
On to `CCc1c(C)[nH]c(=O)c(N(C)CC)c1Cc1cccc(/C=C/C#N)c1`, for which the 50% inhibitory concentration (IC50) in assay [1] amounted to 200 nM; in assay [2] it was 158 nM; in assay [3] it was 6 nM; in assay [4], 199 nM; in assay [5], 10 nM; in assay [6], 1 nM. Moreover, the half-maximal inhibitory concentration (IC50) in assay [7] was found to be 794 nM; in [8] it was 10 nM; in assay [9] it was 32 nM; in [11] it was 8 nM; in assay [12], 6 nM; in [13] it was 6 nM. In addition, the IC50 came out at 125 nM in [14], 2 nM in assay [15], 251 nM in assay [16] and 3160 nM in assay [17]. Moreover, the SI in [10] was 10000.
As for `CCc1c(C)[nH]c(=O)c(N(C)C(C)COC)c1Cc1cc(C)cc(C)c1` (configuration not stated), the IC50 in [1] was 1000 nM; in assay [2] it was 362 nM; in [3] it was 58 nM; in assay [4] it was 8680 nM; in assay [5], 78 nM; in assay [6], 6 nM. The half-inhibitory concentration (IC50) in assay [7] was determined as 869 nM; in [8] it was 79 nM; in [9], 398 nM; in assay [12] it was 79 nM; in assay [13], 17 nM; in assay [14], 62 nM. Besides, the half-maximal inhibitory concentration (IC50) is 9 nM in assay [15], 251 nM in assay [16] and 10000 nM in assay [17]. In assay [10], the SI was determined as 7940.
Take `COCCCc1c(C)nc(O)c(N(C)C)c1C(=O)c1cccc(C)c1`: the IC50 in [1] came to 63 nM; in assay [2] it was 158 nM; in assay [3] it was 32 nM; in [4] it was 200 nM; in assay [5] it was 16 nM; in assay [6] it was 8 nM. The half-maximal inhibitory concentration (IC50) in [7] was 631 nM; in assay [8] it was 20 nM; in assay [9], 160 nM; in assay [11], 40 nM; in assay [12], 126 nM; in [13], 20 nM. Besides, the half-inhibitory concentration (IC50) came out at 32 nM in assay [14], 8 nM in assay [15], 158 nM in [16] and 40 nM in assay [17]. For the same compound, the SI in assay [10] turned out to be 1260.
For the compound `CCc1c(C)[nH]c(=O)c(N(C)C)c1Cc1cc(C)cc(C)c1`, the IC50 in assay [3] came to 16 nM; in assay [4] it was 794 nM; in assay [5], 63 nM; in assay [8] it was 50 nM; in [9], 100 nM; in [11] it was 40 nM. The values for the 50% inhibitory concentration (IC50) in assay [12] and in assay [16] were 32 nM and 251 nM, respectively. For the same compound, the SI in assay [10] is 12600.
For the compound `CCc1c(C)[nH]c(=O)c(N(C)C)c1C(=O)c1cc(C)cc(C)c1`, the IC50 in assay [1] was found to be 40 nM; in [2], 13 nM; in assay [3], 8 nM; in assay [4] it was 158 nM; in assay [5], 13 nM; in assay [7] it was 631 nM. Besides, the 50% inhibitory concentration (IC50) came to 6 nM in assay [8]; 63 nM in assay [9]; 6 nM in assay [11]; 10 nM in [12]; 5 nM in [13]; 4 nM in assay [14]. The figures for the IC50 in assay [15], in assay [16] and in assay [17] were 2 nM, 158 nM and 398 nM, respectively. Also, the SI in assay [10] was found to be 2510.
In the case of `CCc1c(C)[nH]c(=O)c(N(C)CCOC)c1Cc1cc(C)cc(C)c1`, the 50% inhibitory concentration (IC50) stood at 121 nM in assay [1]; 69 nM in [2]; 10 nM in assay [3]; 3340 nM in assay [4]; 16 nM in assay [5]; 2 nM in assay [6]. Besides, the IC50 in [7] was 339 nM; in assay [8] it was 3 nM; in [9], 316 nM; in assay [12], 63 nM; in assay [13] it was 10 nM; in assay [14], 42 nM. The 50% inhibitory concentration (IC50) in assay [15] was 3 nM; in [16] it was 100 nM; in assay [17] it was 2510 nM. The SI in [10] was 20000.
For `CCc1c(C)nc(O)c(N(C)CCOC)c1C(=O)c1cccc(C)c1`, the half-maximal inhibitory concentration (IC50) in assay [1] is 17 nM; in assay [2], 15 nM; in [3], 3 nM; in assay [4], 2810 nM; in [5], 3 nM; in assay [6], 1 nM. For the same compound, the half-maximal inhibitory concentration (IC50) in [7] came out at 224 nM; in assay [8], 8 nM; in assay [9] it was 631 nM; in assay [12], 20 nM; in assay [13] it was 3 nM; in [14] it was 3 nM. In addition, the IC50 is 1 nM in [15], 1260 nM in assay [16] and 251 nM in [17]. Also, the SI in [10] stood at 79400.
`CCc1c(CO)nc(O)c(N(C)C)c1C(=O)c1cc(C)cc(C)c1`: the IC50 in assay [1] amounted to 20 nM; in assay [2] it was 7 nM; in assay [3] it was 5 nM; in assay [4] it was 149 nM; in assay [5] it was 3 nM; in assay [6] it was 1 nM. The IC50 was found to be 234 nM in assay [7]; 1 nM in [8]; 72 nM in assay [9]; 3 nM in assay [12]; 4 nM in assay [13]; 2 nM in assay [14]. The values for the half-inhibitory concentration (IC50) in assay [15], in [16] and in assay [17] were 1 nM, 631 nM and 794 nM, respectively. The SI in assay [10] was determined as 12600.
As to `CCc1c(C)[nH]c(=O)c(N(C)CCOC)c1Cc1cccc(/C=C/C#N)c1`, the 50% inhibitory concentration (IC50) was 50 nM in assay [1]; 398 nM in assay [4]; 1 nM in assay [6]; 8 nM in [8]; 40 nM in assay [9]; 20 nM in [12]. Moreover, the results for the IC50 in [16] and in [17] were 316 nM and 1000 nM, respectively. Moreover, in assay [10], the SI stood at 10000.
Take `O=C1Nc2ccc(Cl)cc2[C@@](C#CC2CC2)(C(F)(F)F)O1` [EFAVIRENZ]: the IC50 is 10000 nM in assay [1]; 6 nM in assay [3]; 10 nM in assay [5]; 40 nM in assay [8]; 40 nM in assay [11]; 2 nM in assay [13]. Besides, the half-inhibitory concentration (IC50) in assay [14] came to 251 nM; in assay [15], 5 nM; in assay [17], 25 nM.
`Cc1ccnc2c1NC(=O)c1cccnc1N2C1CC1` [NEVIRAPINE]: the IC50 was found to be 100000 nM in [4]; 135 nM in [7]; 10000 nM in assay [9]; 50 nM in assay [13]; 44 nM in [14]; 195 nM in [15]. Further, the 50% inhibitory concentration (IC50) in assay [16] is 100000 nM; in assay [17] it was 163 nM.
